NS3 helicase inh: inhibitors of Hepatitis C virus NS3 helicase; NS3 helicase DNA unwinding, Cy5 molecular beacon fluorescence; inhibition, % at 10.9 µM; actives 0.56% (n = 290,000); AID 1800;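 active = inhibition above the mean of all tested compounds plus 3 SD, set per campaign, cut at about 35% in these data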;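 note: 0% = DMSO wells and 100% = thioflavine S control wells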
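System: Hepatitis C virus NS3 helicase domain fragment enzyme | Reagent: Annealed dual-labelled DNA beacon duplex, ATP-started | Compound dosing: 10.9 µM single point, 0.8% DMSO | Incubation: 1 h reaction at 25 °C, ATP-initiated | Technique: Cy5 fluorescence | Evaluation: Percent inhibition from t60/t0 fluorescence ratio | Benchmarks: Low DMSO, high thioflavine S at 110 µM | Replication: Singlicate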
HSP90 refold inh: blocks HSP90-mediated luciferase refolding in reticulocyte lysate | Rabbit reticulocyte lysate, luciferase refolding luminescence, 3 h | inhibition, % at 5.6 µM | actives 0.91% (n = 290,000) | AID 1789;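 active = inhibition above the screen-wide mean plus 3 SD, computed separately per campaign, cut at about 16% in these data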;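 note: 0% = DMSO wells and 100% = 60 µM geldanamycin wells; inhibitors lower the luminescence because luciferase stays unfolded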
FID counter: fluorescent intercalator displacement, NS3 helicase counter-screen | AID 1845 | DNA fluorescent intercalator displacement, fluorescence | inhibition, % at 7.9 µM | actives 0.17% (n = 290,000); in the data active = inhibition above about 37%;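 note: 0% = vehicle and 100% = reference compound; higher means more ethidium bromide displaced from hairpin DNA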
HSF1 inh: HSF1 inhibition; AID 2098; activity change, negative = inhibition, % at 7.5 µM (by protocol); actives 0.77% (n = 300,000); NIH3T3-HGL HSE-luciferase, MG132-induced, luminescence 8 h; active compounds read low;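 active = more than half of replicate wells show activity change below -50%, luminescence cut by over half; inconclusive = some wells, but at most half, below -50%; inactive = no replicate well below -50%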;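 note: luciferase reports HSF-1 transcriptional activity via heat shock element; 0% = median of DMSO wells and -100% = zero luminescence signal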
core dimer inh: blocks dimerization of HCV core protein. AID 1899. inhibition, % at 5 µM. TR-FRET GST/Flag-core106 dimerization, 1536-well. actives 0.33% (n = 300,000);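 active = inhibition above the mean of all tested compounds plus 3 SD, set per screening campaign, cut at about 45% in these data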
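System: GST/Flag-tagged HCV core106 proteins. Incubation: compound-protein-antibody incubation 4 h at 22.5 °C. Technique: HTRF with 340 nm excitation, 617/671 nm emission. Medium: KF-containing HEPES buffer, pH 7.45, DTT, CHAPS, BSA. Read-out: inhibition (%) from 671 over 617 nm ratio. Also added: Eu(K)-anti-GST 90 ng/mL plus XL665-anti-Flag 1 µg/mL.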
HSF1 activator: increases HSF-1 driven luciferase reporter signal; NIH3T3-HGL HSF-1 luciferase reporter, MG132, 8 h; 100% = twice DMSO control signal; activation, % at 9 µM; actives 1.7% (n = 300,000); AID 504408;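 active = mean replicate activation of at least 50% with a set share of replicates each reaching 50%; inconclusive = only one of those two conditions met; inactive = mean below 50% and too few replicates reaching it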;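 note: 0% = median of the neutral control wells and 100% = twice that signal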
Active calls of the source: *; ? = inconclusive; . = not tested or not shown. Rows were chosen to be rich in hits. Some 3.9% of all compounds tested hit in one or more screens of this group.

SMILES	NS3 helicase inh	HSP90 refold inh	FID counter	HSF1 inh	core dimer inh	HSF1 activator
Cc1ccc2nc(CSc3nc(C)ccc3C#N)[nH]c2c1	7.8	6.9	1.7	-58.5*	-47.7	-64.7
CC(=O)Nc1ccc(NC(=O)Nc2cccc(Cl)c2)cc1	-7.0	-1.6	-2.4	2.8	-4.4	7.4
CC1CCN(C(=O)c2ccc3c(c2NCCO)C(=O)c2ccccc2C3=O)CC1	-4.5	4.3	-20.9	0.6	-22.8	-3.1
Cc1ccc(SSc2cc(C)ccc2N)c(N)c1	.	.	.	-10.5	-18.1	-12.1
N#C/C(=C\c1ccc(OCc2ccc(F)cc2)cc1)C(=O)Nc1cccc(C(=O)O)c1	10.3	-1.0	-4.0	35.0	11.6	26.1
Nc1c(C(=O)Nc2ccc(S(=O)(=O)N3CCCC3)cc2)sc2nc3ccc(OC(F)(F)F)cc3cc12	12.4	0.8	-6.6	4.3	63.0*	14.1
O=S1(=O)c2ccccc2N=NN1Cc1cc(Cl)cc(Cl)c1	13.2	0.7	-6.3	19.8	46.0*	46.3
CC(=O)N1CSCC1C(=O)NNS(=O)(=O)c1cccc(C(F)(F)F)c1 (stereo unspecified)	-0.7	-1.2	-1.2	19.3	1.1	74.8*
COc1cc(C(=O)NCC(=O)OC(C)C(=O)Nc2ncc(Cl)cc2Cl)cc(OC)c1OC (stereo unspecified)	2.8	1.0	-14.5	2.1	3.3	-4.8
CCCOc1ccc(C(=O)Nc2ccccc2[N+](=O)[O-])cc1	-13.5	0.2	4.7	35.2	1.6	59.0*
CC(CN1CCCC1)OC(=O)c1ccc(Cl)cc1Cl (stereo unspecified)	-3.5	-1.2	4.4	-3.4	-4.1	2.3
Cc1cc(C)c2c(N)c(-c3nc4ccccc4[nH]3)sc2n1	-2.9	-3.6	-1.4	33.3	-5.7	73.2*
COc1cccc(N=Nc2ccc(O)c3ncccc23)c1	16.3	7.1	-8.1	52.6	-10.6	90.2*
Cc1ccc(-c2nn(C)c(=O)c3ccccc23)cc1S(=O)(=O)NCCN(C)C	-8.6	3.0	11.5	-61.1*	-4.6	-67.3
Cc1ccc(CNC(=O)CCC2CCCN(Cc3cccc4ncccc34)C2)o1 (stereo unspecified)	-3.4	-3.7	-3.2	-2.7	3.3	5.8
CCc1cccc(NS(=O)(=O)c2ccc3c(c2)NC(=O)C(C)S3)c1 (stereo unspecified)	13.2	5.7	-17.4	34.8	-4.3	77.0*
Cc1ccc(S(=O)(=O)N[C@@H](CC(C)C)C(=O)N2CCC(C(=O)N[C@H](C(=O)O)C(C)C)CC2)cc1	15.2	-3.6	-33.9	-0.4	-0.8	-2.0
Cn1c(SCC(=O)NCC2CCCO2)ncc(C(=O)Nc2ccc(F)cc2)c1=O (stereo unspecified)	.	.	.	69.5	2.9	67.2*
Cc1cc(/C(N)=N/OC(=O)c2ccc(Cl)cc2)no1	0.9	8.3	-2.9	31.7	1.6	63.9*
Cc1onc(-c2c(F)cccc2Cl)c1C(=O)OCC(=O)NC1CC1	-3.4	-0.6	0.5	2.5	-1.3	17.1
c1ccc(N2CCN(c3nc(NCc4ccco4)c4ccccc4n3)CC2)cc1	-67.5	7.6	40.2*	11.0	0.2	20.3
OC(COc1ccc(Cl)cc1)CN1CCN(c2cccc(Cl)c2)CC1 (stereo unspecified)	-44.2	-0.7	1.9	-10.1	1.1	-6.6
CCc1ccc(/C=N/NC(=O)c2c[nH]c3ccccc23)s1	0.9	-1.1	-4.7	25.2	3.5	57.8*
COc1ccccc1N1CCN(C(=O)c2ccc3c(=O)n(Cc4ccco4)c(=S)[nH]c3c2)CC1	-4.9	4.3	-7.3	49.0	12.1	88.3*
CCOC(=O)N1CCC(Nc2c(NCCCN3CCN(C4CCCCC4)CC3)c(=O)c2=O)CC1	-1.5	2.2	3.6	-9.9	5.0	4.4
SMILES	NS3 helicase inh	HSP90 refold inh	FID counter	HSF1 inh	core dimer inh	HSF1 activator
COc1ccc(N2CCN(C(=O)c3ccc4c(c3)NC(=O)C(CSCc3ccc(C)cc3)N4)CC2)cc1 (stereo unspecified)	15.8	1.6	-27.7	-5.3	63.7*	-9.0
CC(C)(C)NC(=O)c1ccc2c(c1)CCO2	1.8	0.7	1.4	-0.7	-0.8	2.8
COc1ccc(CNC(=O)CSc2ncn[nH]2)cc1OC	-0.7	4.8	-3.8	-10.0	-16.7	-20.2
O=C(NCCCN1CCCC1=O)c1cc2nc(-c3ccco3)cc(C(F)(F)F)n2n1	3.6	1.5	-32.6	9.6	12.5	29.4
N#Cc1ccc(CSc2nnc3[nH]c(=O)cc(N)n23)cc1	10.7	-2.9	-1.2	7.7	-6.5	-4.2
COc1cc2[nH]c(C(=O)NCc3ccccc3)cc2c(OC)c1OC	-7.6	8.3	-27.4	-1.4	-4.1	3.3
CCCCSC1=C(C#N)C(c2ccccc2C)CC(=O)N1 (stereo unspecified)	-5.4	-4.5	-7.2	-58.9*	1.3	-67.1
Cc1cccc(C(=O)Nc2cccc(-c3cnc4ccccc4n3)c2)c1	11.6	0.8	1.4	-0.2	11.2	5.0
COc1ccc(-n2nc(C(=O)NCC(=O)Nc3cc(OC)ccc3OC)c3ccccc3c2=O)cc1	-17.9	4.1	-30.1	0.8	14.1	5.6
O=C(Cc1cccs1)N/N=C/c1ccco1	6.1	-0.3	-4.2	-7.7	-1.0	-1.5
COC(=O)/C=c1/s/c(=C(\C#N)C(=O)NCc2ccco2)n(-c2ccc(C)cc2)c1=O	20.0	-3.5	-7.9	3.1	56.9*	-8.8
CCC(C)NC(=O)CC(c1ccc(OC)cc1)n1cccc1 (stereo unspecified)	6.6	0.0	-4.3	-3.6	-2.3	2.6
CCOc1ccc(-c2ccc(SC)nn2)cc1	0.5	73.1*	-4.4	-12.4	-0.4	2.0
COC(=O)C1=C(C)NC2=C(C(=O)C(C(=O)OC)C(c3ccc(OC)cc3)C2)C1c1ccccn1 (stereo unspecified)	6.1	1.8	-6.2	-1.2	-0.9	-15.8
c1ccc(-c2noc(CN3CCCC(OCc4ccccn4)C3)n2)cc1 (stereo unspecified)	-10.2	1.8	60.3*	-8.1	-0.6	-3.8
CC(=O)OCC(=O)N1N=C(c2ccc3ccccc3c2)CC1c1ccccc1 (stereo unspecified)	-19.4	-3.8	-23.0	26.7	15.6	52.8*
Clc1ccc(/C=N/Nc2nnc(-c3ncc[nH]3)c3ccccc23)cc1	-1.0	-0.9	-11.6	15.4	-8.2	15.8
O=C(NNC(=O)c1ccccc1O)c1ccc(Cl)c(S(=O)(=O)N2CCc3ccccc32)c1	.	.	.	4.9	5.0	-0.8
Cc1c(NC(=O)c2ccc3ncccc3c2)c(=O)n(-c2ccccc2)n1C	-1.0	-3.8	-0.6	-7.0	-2.4	-0.4
C/C=C\C=C\C(=O)N1CC2(CC(c3cccc(NC(=O)CC)c3)=NO2)C[C@H]1C(N)=O (stereo partly specified)	.	.	.	1.7	48.4*	-8.4
Cc1ccc(S(=O)(=O)c2ncccc2[N+](=O)[O-])cc1	15.8	13.9	-1.6	-97.1*	0.2	-97.1
CCOC(=O)c1cc(CC)sc1/N=C/C1=C(O)CCCC1=O	-6.8	-11.7	-1.4	-54.1*	-12.8	-67.0
COc1ccc(-c2oc3ccccc3c2C(=O)OCc2ccccc2OC)cc1	-15.6	1.7	-9.7	-3.2	-18.8	-1.1

Bioassay records from PubChem.
